Source: publication PMC6235538 (Science Advances, 2018)
Bridges are numbered along the chain shown (N, C = ends). Where no end group is shown, it is not given here.

Tests used:
[1] = test system: FL-BCRs on transduced Raji lymphoma cells; assay: Surface staining of BCR-transduced Raji cells by biotinylated peptides; format: binding, human; conditions: synthetic biotinylated peptides, flow cytometry
Method in brief: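 Raji cells were lentivirally transduced with a lymphoma BCR scFv fused to a membrane-anchored human antibody Fc fragment, then FACS-sorted for BCR carriers. Cells were grown with 10% FBS, 10 mM Hepes, penicillin/streptomycin and 2 mM GlutaMAX. Surface staining used synthetic biotinylated peptides and an anti-IgG Fc antibody, read by flow cytometry. One Raji population served as the Fc-staining control.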

[2] = test system: cells from FL patient 4 biopsy; assay: Flow cytometry staining of control biopsy cells; format: binding, human; conditions: control biopsy sample
Method in brief: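 Flow cytometry on control B cells from a lymphoma biopsy, stained with a synthetic biotinylated cyclic peptide ligand. B cells were gated with a B220-specific antibody. Bound peptide was detected with FITC-labelled streptavidin.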

Sequence	binding to BCRs on transduced Raji cells (in words) [1]	staining by the FL1 peptide (in words) [2]
CILDLPKFC (disulfide 1-9 (inferred)) [FL1]	BCRs capable of binding to the peptides were present on these cells	did not demonstrate any significant staining
CMPHWQNHC (disulfide 1-9 (inferred)) [FL2]	BCRs capable of binding to the peptides were present on these cells	–
CTTDQARKC (disulfide 1-9 (inferred)) [FL3]	BCRs capable of binding to the peptides were present on these cells	–
